Columns and labels:
Type in all cases: functional
[1] = Growth inhibition of human BT549 cells at 10 uM after 48 hrs by sulforhodamine B assay; settings: BT-549, 48 h, read-out: GI
How it was run: (§1)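 Run at NCI on the 60-line panel. Cells grown in RPMI 1640 with 5% FBS and 2 mM L-glutamine, plated at 5000–40,000 cells/well by doubling time, and held 24 h at 37 °C before dosing. Drug (DMSO stock) given at a single final 10 µM in triplicate wells for 48 h. Adherent cells fixed with cold TCA (10% final), suspension cells with 16% TCA. SRB stain read at 515 nm. Percent growth from Tz, C and Ti.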

T47D = assay: Growth inhibition of human T47D cells at 10 uM after 48 hrs by sulforhodamine B assay; settings: read-out: GI
How it was run: (§2)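 NCI-60 panel, adherent cells grown in RPMI 1640 with 5% FBS and 2 mM L-glutamine, plated at 5000–40,000 cells/well and preincubated 24 h at 37 °C, 5% CO2. 10 µM final compound from DMSO stock, triplicate wells, 48 h. Fixed with cold TCA (10% final, 60 min, 4 °C) and stained with 0.4% SRB. Absorbance read at 515 nm; growth calculated against time-zero and control wells.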

[2] = Growth inhibition of human MOLT4 cells at 10 uM after 48 hrs by sulforhodamine B assay; settings: MOLT-4, 48 h, read-out: GI; how it was run: as §1
[3] = Growth inhibition of human RPMI8226 cells at 10 uM after 48 hrs by sulforhodamine B assay; settings: RPMI-8226, 48 h, read-out: GI; how it was run: as §1
[4] = Growth inhibition of human HOP62 cells at 10 uM after 48 hrs by sulforhodamine B assay; settings: HOP-62, 48 h, read-out: GI; how it was run: as §1
NCI-H322M = assay: Growth inhibition of human NCI-H322M cells at 10 uM after 48 hrs by sulforhodamine B assay; settings: read-out: GI; how it was run: as §1
[5] = Growth inhibition of human COLO205 cells at 10 uM after 48 hrs by sulforhodamine B assay; settings: COLO 205, 48 h, read-out: GI; how it was run: as §1
[6] = Growth inhibition of human HCC2998 cells at 10 uM after 48 hrs by sulforhodamine B assay; settings: HCC 2998, 48 h, read-out: GI; how it was run: as §1
[7] = Growth inhibition of human HCT116 cells at 10 uM after 48 hrs by sulforhodamine B assay; settings: HCT-116, 48 h, read-out: GI; how it was run: as §1
[8] = Growth inhibition of human HCT15 cells at 10 uM after 48 hrs by sulforhodamine B assay; settings: HCT-15, 48 h, read-out: GI; how it was run: as §1
[9] = Growth inhibition of human SF539 cells at 10 uM after 48 hrs by sulforhodamine B assay; settings: SF-539, 48 h, read-out: GI; how it was run: as §1
U-251 = assay: Growth inhibition of human U251 cells at 10 uM after 48 hrs by sulforhodamine B assay; settings: U-251, 48 h, read-out: GI; how it was run: as §2
[10] = Growth inhibition of human LOXIMVI cells at 10 uM after 48 hrs by sulforhodamine B assay; settings: LOX IMVI, read-out: GI; how it was run: as §1
Malme-3M = assay: Growth inhibition of human MALME-3M cells at 10 uM after 48 hrs by sulforhodamine B assay; settings: read-out: GI; how it was run: as §1
[11] = Growth inhibition of human UACC257 cells at 10 uM after 48 hrs by sulforhodamine B assay; settings: UACC-257, 48 h, read-out: GI; how it was run: as §2
[12] = Growth inhibition of human IGROV1 cells at 10 uM after 48 hrs by sulforhodamine B assay; settings: IGROV-1, 48 h, read-out: GI; how it was run: as §1
[13] = Growth inhibition of human OVCAR4 cells at 10 uM after 48 hrs by sulforhodamine B assay; settings: OVCAR-4, 48 h, read-out: GI; how it was run: as §1
[14] = Growth inhibition of human SKOV3 cells at 10 uM after 48 hrs by sulforhodamine B assay; settings: SK-OV-3, 48 h, read-out: GI; how it was run: as §1
786-0 = assay: Growth inhibition of human 786-0 cells at 10 uM after 48 hrs by sulforhodamine B assay; settings: 786-0, 48 h, read-out: GI; how it was run: as §1
[15] = Growth inhibition of human Caki1 cells at 10 uM after 48 hrs by sulforhodamine B assay; settings: CAKI-1, 48 h, read-out: GI; how it was run: as §1
[16] = Growth inhibition of human RXF393 cells at 10 uM after 48 hrs by sulforhodamine B assay; settings: RXF 393, 48 h, read-out: GI; how it was run: as §1
SN12C = assay: Growth inhibition of human SN12C cells at 10 uM after 48 hrs by sulforhodamine B assay; settings: read-out: GI; how it was run: as §1
[17] = Growth inhibition of human TK10 cells at 10 uM after 48 hrs by sulforhodamine B assay; settings: TK-10, 48 h, read-out: GI; how it was run: as §2
MCF7 = assay: Growth inhibition of human MCF7 cells at 10 uM after 48 hrs by sulforhodamine B assay; settings: MCF7, 48 h, read-out: GI; how it was run: as §1

SMILES | inhibition of growth at 10 µM [1] | inhibition of growth at 10 µM (T47D) | inhibition of growth at 10 µM [2] | inhibition of growth at 10 µM [3] | inhibition of growth at 10 µM [4] | inhibition of growth at 10 µM (NCI-H322M) | inhibition of growth at 10 µM [5] | inhibition of growth at 10 µM [6] | inhibition of growth at 10 µM [7] | inhibition of growth at 10 µM [8] | inhibition of growth at 10 µM [9] | inhibition of growth at 10 µM (U-251) | inhibition of growth at 10 µM [10] | inhibition of growth at 10 µM (Malme-3M) | inhibition of growth at 10 µM [11] | inhibition of growth at 10 µM [12] | inhibition of growth at 10 µM [13] | inhibition of growth at 10 µM [14] | inhibition of growth at 10 µM (786-0) | inhibition of growth at 10 µM [15] | further results
COc1ccc(Cc2nnc(Nc3ccc(NC(=O)Nc4ccc(C#N)cc4)cc3)c3ccccc23)cc1 | 51% | 48% | 56% | 95% | 33% | < 30% | < 30% | < 30% | 44% | 36% | 67% | 63% | 46% | 42% | < 30% | 46% | < 30% | 37% | 83% | < 30% | inhibition of growth at 10 µM [16]: 110%; inhibition of growth at 10 µM (SN12C): < 30%; inhibition of growth at 10 µM [17]: < 30%; inhibition of growth at 10 µM (MCF7): 45%
COc1ccc(Cc2nnc(Nc3ccc(Cl)c(C(F)(F)F)c3)c3ccccc23)cc1 | < 30% | 59% | 69% | 94% | < 30% | 37% | < 30% | 42% | 73% | 58% | 42% | 59% | < 30% | < 30% | < 30% | 32% | 45% | < 30% | 41% | 35% | inhibition of growth at 10 µM [16]: 33%; inhibition of growth at 10 µM (SN12C): 46%; inhibition of growth at 10 µM [17]: 40%; inhibition of growth at 10 µM (MCF7): 48%
COc1ccc(Cc2nnc(Nc3ccc(OC)cc3)c3ccccc23)cc1 | < 30% | 46% | 31% | < 30% | < 30% | < 30% | < 30% | < 30% | 34% | < 30% | < 30% | < 30% | < 30% | < 30% | < 30% | < 30% | < 30% | < 30% | < 30% | < 30% | inhibition of growth at 10 µM [16]: < 30%; inhibition of growth at 10 µM (SN12C): 34%; inhibition of growth at 10 µM [17]: < 30%; inhibition of growth at 10 µM (MCF7): 38%
COc1ccc(Cc2nnc(Nc3cccc(OC)c3)c3ccccc23)cc1 | < 30% | 30% | < 30% | 77% | 35% | < 30% | < 30% | < 30% | 40% | < 30% | < 30% | < 30% | < 30% | < 30% | < 30% | 33% | < 30% | < 30% | < 30% | < 30% | inhibition of growth at 10 µM [16]: 32%; inhibition of growth at 10 µM (SN12C): < 30%; inhibition of growth at 10 µM [17]: < 30%; inhibition of growth at 10 µM (MCF7): < 30%
